Experimental data reported in ChEMBL document CHEMBL4818993, “Installation of an aryl boronic acid function into the external section of N-aryl-oxazolidinones: Synthesis and antimicrobial evaluation” (2021).
Converted amounts (≈) assume the structure as drawn.

Columns and labels:
Enterococcus faecium [1] = assay: Antibacterial activity against Enterococcus faecium 35667 assessed as inhibition of bacterial growth measured after 24 hrs; assay type: functional
Escherichia coli = assay: Antibacterial activity against Escherichia coli JW5503 delta tolC mutant assessed as inhibition of bacterial growth measured after 24 hrs; settings: JW5503, 24 h
Enterococcus faecalis [2] = assay: Antibacterial activity against Enterococcus faecalis 29212 assessed as inhibition of bacterial growth measured after 24 hrs; settings: Enterococcus faecalis, 29212, 24 h
Staphylococcus aureus [3] = assay: Antibacterial activity against Methicillin resistant Staphylococcus aureus 43300 assessed as inhibition of bacterial growth measured after 24 hrs; assay type: functional
Staphylococcus aureus [4] = assay: Antibacterial activity against Staphylococcus aureus 29213 assessed as inhibition of bacterial growth measured after 24 hrs; assay type: functional
Enterococcus faecalis [5] = assay: Antibacterial activity against vancomycin resistant Enterococcus faecalis 51575 assessed as inhibition of bacterial growth measured after 24 hrs; assay type: functional
[6] = Efflux ratio of MIC for Escherichia coli 25922 to MIC for Escherichia coli JW5503; assay type: functional
Outline: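 Ratio of the MIC against wild-type E. coli ATCC 25922 to the MIC against the tolC deletion mutant JW5503. Both MICs were read after 24 h, n = 3. Not determined when the MIC was >50 μM for both strains.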

Enterococcus faecium [7] = assay: Antibacterial activity against vancomycin resistant Enterococcus faecium 700221 assessed as inhibition of bacterial growth measured after 24 hrs; assay type: functional

| SMILES | MIC (Enterococcus faecium [1]) [µM] | MIC (Escherichia coli) [µM] | MIC (Enterococcus faecalis [2]) [µM] | MIC (Staphylococcus aureus [3]) [µM] | MIC (Staphylococcus aureus [4]) [µM] | MIC (Enterococcus faecalis [5]) [µM] | Ratio [6] | MIC (Enterococcus faecium [7]) [µM] |
| --- | --- | --- | --- | --- | --- | --- | --- | --- |
| CC(=O)NC[C@H]1CN(c2ccc(-c3ccc(O)cc3)c(F)c2)C(=O)O1 | 0.78 (≈ 0.269 µg/mL) | 1.56 (≈ 0.537 µg/mL) | 0.39 (≈ 0.134 µg/mL) | 0.78 (≈ 0.269 µg/mL) | 0.78 (≈ 0.269 µg/mL) | 0.39 (≈ 0.134 µg/mL) | > 32 | 0.39 (≈ 0.134 µg/mL) |
| CC(=O)NC[C@H]1CN(c2ccc(-c3ccc(CN)cc3)c(F)c2)C(=O)O1 | 0.78 (≈ 0.279 µg/mL) | 6.25 (≈ 2.23 µg/mL) | 1.56 (≈ 0.558 µg/mL) | 3.13 (≈ 1.12 µg/mL) | 3.13 (≈ 1.12 µg/mL) | 1.56 (≈ 0.558 µg/mL) | > 8 | 1.56 (≈ 0.558 µg/mL) |
| CC(=O)NC[C@H]1CN(c2ccc(-c3ccc(CNC(=O)c4cccc(B(O)O)c4)cc3)c(F)c2)C(=O)O1 | 0.78 (≈ 0.394 µg/mL) | 0.78 (≈ 0.394 µg/mL) | 0.39 (≈ 0.197 µg/mL) | 0.78 (≈ 0.394 µg/mL) | 0.78 (≈ 0.394 µg/mL) | 0.39 (≈ 0.197 µg/mL) | > 64 | 0.78 (≈ 0.394 µg/mL) |
| CC(=O)NCC1CN(c2ccc(-c3ccc(COC(=O)c4ccc(B(O)O)cc4)cc3)c(F)c2)C(=O)O1 (stereo unspecified) | 3.23 (≈ 1.64 µg/mL) | 6.25 (≈ 3.16 µg/mL) | 3.13 (≈ 1.58 µg/mL) | 1.56 (≈ 0.79 µg/mL) | 3.13 (≈ 1.58 µg/mL) | 1.56 (≈ 0.79 µg/mL) | > 8 | 1.56 (≈ 0.79 µg/mL) |
| O=C(O)c1cn(C2CC2)c2cc(N3CCNCC3)c(F)cc2c1=O [CIPROFLOXACIN] |  |  |  |  | 1.5 (≈ 0.497 µg/mL) | 3 (≈ 0.994 µg/mL) |  |  |
| CC(=O)NCC1CN(c2ccc(-c3ccc(COC(=O)c4ccc(B(O)O)cc4F)cc3)c(F)c2)C(=O)O1 (stereo unspecified) | 1.56 (≈ 0.818 µg/mL) | 25 (≈ 13.1 µg/mL) | 1.56 (≈ 0.818 µg/mL) | 1.56 (≈ 0.818 µg/mL) | 1.56 (≈ 0.818 µg/mL) | 1.56 (≈ 0.818 µg/mL) | > 2 | 1.56 (≈ 0.818 µg/mL) |
| CC(=O)NCC1CN(c2ccc(-c3ccc(COC(=O)c4ccc(B(O)O)cc4Cl)cc3)c(F)c2)C(=O)O1 (stereo unspecified) | 3.13 (≈ 1.69 µg/mL) | 25 (≈ 13.5 µg/mL) | 3.13 (≈ 1.69 µg/mL) | 3.13 (≈ 1.69 µg/mL) | 3.13 (≈ 1.69 µg/mL) | 3.13 (≈ 1.69 µg/mL) | > 2 | 3.13 (≈ 1.69 µg/mL) |
| CC(=O)NCC1CN(c2ccc(-c3ccc(COC(=O)c4ccc(B(O)O)c(F)c4)cc3)c(F)c2)C(=O)O1 (stereo unspecified) | 1.56 (≈ 0.818 µg/mL) | 12.5 (≈ 6.55 µg/mL) | 1.56 (≈ 0.818 µg/mL) | 1.56 (≈ 0.818 µg/mL) | 1.56 (≈ 0.818 µg/mL) | 0.78 (≈ 0.409 µg/mL) | > 4 | 1.56 (≈ 0.818 µg/mL) |
| CC(=O)NC[C@H]1CN(c2ccc(-c3cccc(CO)c3)c(F)c2)C(=O)O1 | 1.56 (≈ 0.559 µg/mL) | 3.13 (≈ 1.12 µg/mL) | 1.56 (≈ 0.559 µg/mL) | 1.56 (≈ 0.559 µg/mL) | 3.13 (≈ 1.12 µg/mL) | 3.13 (≈ 1.12 µg/mL) | > 16 | 1.56 (≈ 0.559 µg/mL) |
